Columns and labels:
[1] = molecular target: Genome polyprotein (dengue virus type 2) (UniProt P29990); experiment: Inhibition of DENV2 NS2B-NS3 protease expressed in Escherichia coli BL21(DE3) using Boc-Gly-Arg-Arg-AMC as substrate at 20 uM by FRET assay
Summary of the method: (§1)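 His-tagged NS2B/NS3 protease, purified by Ni affinity and size exclusion, in 50 mM Tris pH 9.0, 20% glycerol, 1 mM CHAPS with 100 µM Boc-Gly-Arg-Arg-AMC. Fluorescence is read every 30 s for 10 min at 25 °C. Percent inhibition is at a single inhibitor concentration of 20, 100 or 200 µM; ≥3 independent measurements.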

[2] = molecular target: Nonstructural protein 3 (Zika virus, UniProt A0A024AXB9); experiment: Inhibition of ZIKV NS2B-NS3 protease expressed in Escherichia coli BL21(DE3) using Boc-Gly-Arg-Arg-AMC as substrate by FRET assay
Summary of the method: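 His-tagged ZIKV NS2B/NS3 protease in 50 mM Tris pH 9.0, 20% glycerol, 1 mM CHAPS with 100 µM Boc-Gly-Arg-Arg-AMC. Dilution series 0.01–100 µM, read every 30 s for 10 min at 25 °C. IC50 from a four-parameter fit of hydrolysis rate; mean ± SD of ≥3 independent measurements.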

[3] = molecular target: Genome polyprotein (dengue virus type 2, UniProt P29990); experiment: Inhibition of DENV2 NS2B-NS3 protease expressed in Escherichia coli BL21(DE3) using Boc-Gly-Arg-Arg-AMC as substrate by FRET assay
Summary of the method: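 Recombinant His-tagged NS2B/NS3 protease, expressed in E. coli BL21-Gold (DE3) (1 mM IPTG, 20 °C, 16 h) and purified by Ni affinity and size exclusion. Assayed in 50 mM Tris pH 9.0, 20% glycerol, 1 mM Chaps, with 100 μM Boc-Gly-Arg-Arg-AMC. Fluorescence read every 30 s for 10 min at 25 °C; inhibitor 0.01–100 μM. IC50 from a four-parameter fit of hydrolysis rate; ≥3 independent experiments.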

[4] = molecular target: Nonstructural protein 3 (Zika virus) (UniProt A0A024AXB9); experiment: Inhibition of ZIKV NS2B-NS3 protease expressed in Escherichia coli BL21(DE3) using Boc-Gly-Arg-Arg-AMC as substrate at 20 uM by FRET assay; summary of the method: as §1
[5] = Chemical stability of compound in tris assay buffer at pH 9 measured after 15 mins by HPLC/MS analysis; type: physicochemical; conditions: pH 9, 0.25 h
Summary of the method: (§2)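 Compound incubated in protease assay buffer (Tris pH 9.0) under simulated assay conditions and analysed by HPLC/MS after 15 min, 90 min and 20 h. Stability is the compound peak integral in the 210 nm UV trace as a proportion of the total integral.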

[6] = Chemical stability of compound in cell culture conditions at pH 7.4 HEPES buffer measured after 20 hrs by HPLC/MS analysis; type: physicochemical; conditions: read-out: Stabilty
Summary of the method: (§3)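 Compound incubated under simulated cell-assay conditions (HEPES pH 7.4) and analysed by HPLC/MS after 15 min, 90 min and 20 h. Stability is the compound peak integral in the 210 nm UV trace as a fraction of the total integral.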

[7] = Chemical stability of compound in tris assay buffer at pH 9 measured after 90 mins by HPLC/MS analysis; type: physicochemical; conditions: pH 9, 1.5 h; summary of the method: as §2
[8] = Chemical stability of compound in cell culture conditions at pH 7.4 HEPES buffer measured after 90 mins by HPLC/MS analysis; type: physicochemical; conditions: read-out: Stabilty; summary of the method: as §3
[9] = Chemical stability of compound in cell culture conditions at pH 7.4 HEPES buffer measured after 15 mins by HPLC/MS analysis; type: physicochemical; conditions: read-out: Stabilty; summary of the method: as §3
[10] = molecular target: Urokinase-type plasminogen activator (Homo sapiens) (UniProt P00749); experiment: Inhibition of Urokinase plasminogen activator (unknown origin) assessed as residual enzyme activity at 20 uM by FRET assay relative to control
Summary of the method: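 Urokinase plasminogen activator in 50 mM Tris pH 7.4, 50 mM NaCl, 0.5 mM EDTA with 240 µM Z-Gly-Gly-Arg-AMC. Compound at 20 µM, read every 30 s for 10 min at 25 °C. Residual activity is relative to DMSO control; mean ± SD, ≥3 independent measurements.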

[11] = molecular target: T1, Sortase A (Staphylococcus aureus) (UniProt Q9S446); experiment: Inhibition of staphylococcus aureus Sortase A protease assessed as residual enzyme activity at 20 uM by FRET assay relative to control
T1 sequence (whole entry): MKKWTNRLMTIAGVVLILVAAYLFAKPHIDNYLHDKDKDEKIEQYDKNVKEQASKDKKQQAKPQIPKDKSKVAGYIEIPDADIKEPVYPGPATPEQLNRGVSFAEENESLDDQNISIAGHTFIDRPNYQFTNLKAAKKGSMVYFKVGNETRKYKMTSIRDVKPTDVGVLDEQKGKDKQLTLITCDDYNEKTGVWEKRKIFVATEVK
Summary of the method: (§4)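 Compound at 20 µM, read every 30 s for 10 min at 25 °C. Residual activity is relative to DMSO control; mean ± SD, ≥3 independent measurements.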

[12] = molecular target: Chymotrypsin (Homo sapiens) (UniProt Q99895+P17538+P40313+Q6GPI1); experiment: Inhibition of Chymotrypsin (unknown origin) assessed as residual enzyme activity at 20 uM by FRET assay relative to control; type: protein assay
Summary of the method: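 α-Chymotrypsin in 50 mM Tris pH 8.0, 100 mM NaCl with Succ-Leu-Tyr-AMC. Compound at 20 µM, read every 30 s for 10 min at 25 °C. Residual activity is relative to DMSO control; mean ± SD, ≥3 independent measurements.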

[13] = Inhibition of Rhodesain (unknown origin) assessed as residual enzyme activity at 20 uM by FRET assay relative to control
Summary of the method: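 Compound at 20 µM, fluorescence read every 30 s for 10 min at 25 °C. Residual activity is relative to DMSO control; mean ± SD, ≥3 independent measurements.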

[14] = system: Severe acute respiratory syndrome coronavirus 2; experiment: Inhibition of SARS-CoV-2 Main protease assessed as residual enzyme activity at 20 uM by FRET assay relative to control
Summary of the method: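 Compound at 20 μM; fluorescence read every 30 s for 10 min at 25 °C. Residual activity expressed relative to DMSO control; mean of ≥3 independent measurements.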

[15] = Chemical stability of compound in tris assay buffer at pH 9 measured after 20 hrs by HPLC/MS analysis; type: physicochemical; conditions: pH 9, 20 h; summary of the method: as §2
[16] = molecular target: Prothrombin (Homo sapiens) (UniProt P00734); experiment: Inhibition of Thrombin (unknown origin) assessed as residual enzyme activity at 20 uM by FRET assay relative to control; summary of the method: as §4
[17] = molecular target: Trypsin (Homo sapiens) (UniProt P07477+P07478+P35030); experiment: Inhibition of Trypsin (unknown origin) assessed as residual enzyme activity at 20 uM by FRET assay relative to control; type: protein assay
Summary of the method: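 Trypsin in 50 mM Tris pH 8.0, 100 mM NaCl, 5 mM EDTA with 40 µM Z-Phe-Arg-AMC. Compound at 20 µM, read every 30 s for 10 min at 25 °C. Residual activity is relative to DMSO control; mean ± SD, ≥3 independent measurements.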

SMILES | inhibition [1] [%] | IC50 [2] [µM] | IC50 [3] [µM] | also measured
Cc1ccc(S(=O)(=O)NC(CSCc2ccccc2)C(=O)Nc2nc3cc(O)c(O)cc3s2)cc1 (single isomer, unassigned) | 57 | 2.13 |  | 
Cc1ccc(S(=O)(=O)N[C@H](C(=O)Nc2nc3cc(O)c(O)cc3s2)C(C)(C)C)cc1 | 44 | 5.74 |  | 
O=C(Nc1nc2cc(O)c(O)cc2s1)c1ccc(Cl)cc1 |  | 6.66 | 5.97 | 
O=C(Nc1ccccc1)[C@@H]1CCCN1C(=O)c1cc2cc(O)c(O)cc2[nH]1 | 36 |  |  | inhibition [4]: 44%
Cc1ccc(S(=O)(=O)N[C@@H](Cc2ccccc2)C(=O)Nc2nc3cc(O)c(O)cc3s2)cc1 | 33 | 3.66 |  | 
O=C(Nc1ccccc1)c1cnc2cc(O)c(O)cc2c1 |  | 6.38 | 3.63 | 
Cc1ccc(S(=O)(=O)N[C@@H](C)C(=O)Nc2nc3cc(O)c(O)cc3s2)cc1 | 39 | 6.48 |  | 
O=C(Nc1nc2cc(O)c(O)cc2s1)C(c1ccc(O)cc1)c1ccc(O)cc1 | 45 |  |  | inhibition [4]: 54%
O=C(O)C[C@H](NC(=O)c1ccccc1)C(=O)Nc1nc2cc(O)c(O)cc2s1 | 32 |  |  | inhibition [4]: 45%
O=C(Nc1ccccc1)[C@@H]1CCCN1C(=O)c1cc2cc(O)c(O)cc2s1 |  | 3.43 | 4.01 | 
O=C(Nc1ccccc1)[C@@H]1CCCN1C(=O)c1cc2cc(O)c(O)cc2o1 |  | 2.43 | 6.43 | Stabilty [5]: 83%; remaining at 20 h [6]: 95%; Stabilty [7]: 83%; remaining at 1.5 h [8]: 95%; remaining at 0.25 h [9]: 95%; Activity [10]: 82%; Activity [11]: 81%; Activity [12]: 78%; Activity [13]: 93%; Activity [14]: 99%; Stabilty [15]: 83%; Activity [16]: 81%; Activity [17]: 88%
O=C(Nc1ccccc1)[C@@H]1CCCN1C(=O)c1ccc2cc(O)c(O)cc2c1 | 9 |  |  | inhibition [4]: 42%
O=C(CN(C(=O)c1ccccc1)c1ccccc1)Nc1nc2cc(O)c(O)cc2s1 | 56 | 2.07 |  | 
O=C(N[C@@H](Cc1ccc(O)cc1)C(=O)Nc1nc2cc(O)c(O)cc2s1)c1ccccc1 | 63 | 4.59 |  | 
Cc1ccc(C(=O)Nc2nc3cc(O)c(O)cc3s2)cc1 |  | 15.4 | 6.39 | 
O=C(Nc1ccc(I)cc1)c1nc2cc(O)c(O)cc2s1 |  | 1.3 | 2.48 | 
O=C(Nc1nc2cc(O)c(O)cc2s1)c1ccccc1 |  | 9.19 | 27 | Stabilty [5]: 67%; remaining at 20 h [6]: 95%; Stabilty [7]: 61%; remaining at 1.5 h [8]: 95%; remaining at 0.25 h [9]: 95%; Activity [10]: 100%; Activity [11]: 57%; Activity [12]: 77%; Activity [13]: 91%; Activity [14]: 90%; Stabilty [15]: 83%; Activity [16]: 75%; Activity [17]: 80%
Cc1ccc(S(=O)(=O)N2CCC[C@@H]2C(=O)Nc2nc3cc(O)c(O)cc3s2)cc1 |  |  |  | Activity [10]: 100%; Activity [11]: 83%; Activity [12]: 100%; Activity [13]: 93%; Activity [14]: 94%; Activity [16]: 97%; Activity [17]: 96%

SMILES | inhibition [1] [%] | IC50 [2] [µM] | IC50 [3] [µM] | also measured
O=C(Nc1ccccc1)[C@@H]1CCCN1C(=O)c1cc2c(O)cc(O)cc2o1 |  | 20.1 | 27.7 | 
O=C(Nc1ccccc1)c1nc2cc(O)c(O)cc2s1 |  | 9.19 | 27 | Stabilty [5]: 95%; remaining at 20 h [6]: 95%; Stabilty [7]: 94%; remaining at 1.5 h [8]: 95%; remaining at 0.25 h [9]: 95%; Stabilty [15]: 88%
O=C(Nc1ccccc1)c1cc2cc(O)c(O)cc2s1 |  | 1.59 | 2.73 | 
O=C(Nc1nc2ccc([N+](=O)[O-])cc2s1)c1ccc(I)cc1 | 36 |  |  | inhibition [4]: 49%
CC[C@H](C)[C@H](NS(=O)(=O)c1ccc(C)cc1)C(=O)Nc1nc2cc(O)c(O)cc2s1 | 33 | 5.35 |  | 
O=C(Nc1ccccc1)[C@@H]1CCCN1C(=O)c1nc2cc(O)c(O)cc2s1 |  | 4 | 11.6 | 
O=C(Nc1ccccc1)[C@@H]1CCCN1C(=O)c1cnc2cc(O)c(O)cc2c1 | 23 |  |  | inhibition [4]: 44%
O=C(CCNC(=O)c1ccccc1)Nc1nc2cc(O)c(O)cc2s1 | 23 |  |  | inhibition [4]: 38%
CCN(CC)C(=O)C[C@H](NC(=O)c1ccccc1)C(=O)Nc1nc2cc(O)c(O)cc2s1 | 16 |  |  | inhibition [4]: 13%
O=C(Nc1nc2cc(O)c(O)cc2s1)c1ccc(Cl)c(Cl)c1 |  |  | 4.86 | inhibition [4]: 39%
O=C(Nc1nc2cc(O)c(O)cc2s1)C(c1ccc(Cl)cc1)c1ccc(Cl)cc1 | 58 | 0.96 |  | 
O=C(Nc1nc2cc(O)c(O)cc2s1)c1ccc(-c2ccccc2)cc1 |  | 1.22 | 7.8 | 
O=[N+]([O-])c1ccc2nc(NC(=S)Nc3ccc(I)cc3)sc2c1 |  | 6.51 | 11.2 | 
O=C(Nc1ccccc1)c1cc2cc(O)c(O)cc2[nH]1 |  | 3.44 | 6.9 | 
O=C(C[C@H](NC(=O)c1ccccc1)C(=O)Nc1nc2cc(O)c(O)cc2s1)Nc1ccccc1 |  | 5.48 | 9.95 | 
O=C(Nc1ccccc1)[C@@H]1CCCCN1C(=O)c1cc2cc(O)c(O)cc2o1 |  | 2.9 | 4.73 | Activity [10]: 94%; Activity [11]: 74%; Activity [12]: 77%; Activity [13]: 90%; Activity [14]: 57%; Activity [16]: 93%; Activity [17]: 95%
Cc1ccc(S(=O)(=O)N[C@H](C)C(=O)Nc2nc3cc(O)c(O)cc3s2)cc1 | 14 |  |  | inhibition [4]: 26%
